We go through 2 molecules from ChEMBL document CHEMBL2176896, “Phthalazine derivatives containing imidazole rings behave as Fe-SOD inhibitors and show remarkable anti-T. cruzi activity in immunodeficient-mouse mode of infection” (J Med Chem, 2012).

pIC50: −log10 of the molar value. Calls of active or inactive are those of the source. The rule behind the calls is not given here.

Data set [1] has as its system Trypanosoma cruzi. Kind of data set: Antitrypanosomal activity against Trypanosoma cruzi IRHOD/VO/2008/SN3 metacyclic forms infected in african green monkey Vero cells assessed as inhibition of intracellular amastigotes replication at IC25 level 0.5 to 10 days. Type of data set: functional. In outline: (§1)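 Vero cells in RPMI infected with metacyclic forms at 10:1. Compounds added at IC25 immediately after infection for 12 h at 37 °C, 5% CO2, then washed off. Cultures grown 10 days with fresh medium every 48 h. Giemsa slides scored for % infected cells and amastigotes per cell (>100 cells); trypomastigotes in medium counted. Mean of four.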

In data set [2] the test system is Trypanosoma cruzi. Briefly: Antitrypanosomal activity against Trypanosoma cruzi IRHOD/VO/2008/SN3 metacyclic forms infected in BALB/c mouse model of acute Chagas disease assessed as reduction parasitemia at 5 mg/kg/day, ip administered for 5 consecutive days starting on day 7 post infection until day 12 post infection and measured on day 25 post infection. Type of data set: functional, organism-based. A digest of the protocol: (§2)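 Groups of six female BALB/c mice (6–8 weeks, 25–30 g) inoculated ip with 5 × 10^5 metacyclic trypomastigotes. Dosed ip at 5 or 15 mg/kg/day on days 7–12 pi; untreated infected controls. Mandibular-vein blood (5 μL in 495 μL PBS) counted every 3 days for 40 days in a Neubauer chamber, as parasites/mL.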

The test system of data set [3] is Trypanosoma cruzi. Kind of data set: Antitrypanosomal activity against Trypanosoma cruzi IRHOD/VO/2008/SN3 metacyclic forms infected in african green monkey Vero cells assessed as inhibition of trypomastigotes level at IC25 level 0.5 to 10 days. Type of data set: functional. In outline: as §1
A short description of data set [4]: Selectivity index, ratio of IC50 for african green monkey Vero cells to IC50 for Trypanosoma cruzi IRHOD/VO/2008/SN3 intracellular amastigotes. Type of data set: toxicity, cell-based. The settings on record: read-out: Ratio IC50.
The subject of data set [5] is Trypanosoma cruzi. Briefly: Effect on glucose metabolism in Trypanosoma cruzi IRHOD/VO/2008/SN3 epimastigotes assessed as excreted succinate level at IC25 level incubated for 96 hrs at 28 degC by [1H]NMR spectroscopy.
Data set [6] in a line: Selectivity index, ratio of IC50 for african green monkey Vero cells to IC50 for Trypanosoma cruzi IRHOD/VO/2008/SN3 blood trypomastigotes. The settings on record: Vero cells versus Trypanosoma cruzi blood trypomastigotes, read-out: Ratio IC50. Type of data set: toxicity, cell-based.
The subject of data set [7] is Trypanosoma cruzi. Kind of data set: Induction of ultrastructural modifications in Trypanosoma cruzi Maracay at IC25 level incubated for 96 hrs by transmission electron microscopy. In kind it is functional, organism-based. A digest of the protocol:
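Maracay epimastigotes at 5 × 10^5 cells/mL exposed at IC25 for 96 h. Pellets washed in PBS, fixed in 2% paraformaldehyde/glutaraldehyde in 0.05 M cacodylate (pH 7.4) for 4 h at 4 °C, then examined by TEM.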

Data set [8] concerns Trypanosoma cruzi. Briefly: Effect on glucose metabolism in Trypanosoma cruzi IRHOD/VO/2008/SN3 epimastigotes assessed as excreted acetate level at IC25 level incubated for 96 hrs at 28 degC by [1H]NMR spectroscopy.
The nature of data set [9]: Inhibition of Trypanosoma cruzi IRHOD/VO/2008/SN3 epimastigotes Iron superoxide dismutase by spectrophotometry. In outline: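 Enzyme from sonicated parasites in STE buffer, pH 7.8, or human erythrocyte CuZn-SOD. Activity measured as NBT reduction by superoxide (Beyer–Fridovich): methionine, NBT, Triton X-100 and riboflavin, with A560 read before and after 10 min of light. Compounds tested at 1–100 μM. Mean of five; IC50 by linear regression from Kc.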

Data set [10] concerns Trypanosoma cruzi. Briefly: Antitrypanosomal activity against Trypanosoma cruzi IRHOD/VO/2008/SN3 metacyclic forms infected in BALB/c mouse model of chronic Chagas disease subjected to 3 cycles of immunosuppression with 50 mg/kg cyclophosphamide monohydrate for 3 consecutive weeks assessed as parasitemia reactivation level at 15 mg/kg/day, ip administered for 5 consecutive days starting on day 7 post infection until day 12 post infection and measured on day 150 post infection. In kind it is functional. In outline:
(§3)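 Female BALB/c mice (6–8 wk, 25–30 g), six per group, were infected ip with 5 × 10^5 metacyclic trypomastigotes from infected mouse blood and dosed ip daily on days 7–12 pi. From day 120 pi a subgroup got three 4-day cycles of cyclophosphamide 50 mg/kg, 3 days apart. Parasites were counted by Neubauer chamber the day after cycle three in 5 μL mandibular-vein blood (1:100 PBS). Reactivation was scored against the matching non-immunosuppressed group; three experiments.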

For data set [11], the system named is Trypanosoma cruzi. Briefly: Antitrypanosomal activity against Trypanosoma cruzi IRHOD/VO/2008/SN3 […] amastigotes infected in african green monkey Vero cells incubated for 72 hrs. Type of data set: functional, organism-based. The settings on record: IRHOD/VO/2008/SN3, Vero.
Data set [12] relates to Trypanosoma cruzi. Kind of data set: Antitrypanosomal activity against Trypanosoma cruzi IRHOD/VO/2008/SN3 metacyclic forms infected in BALB/c mouse model of chronic Chagas disease subjected to 3 cycles of immunosuppression with 50 mg/kg cyclophosphamide monohydrate for 3 consecutive weeks assessed as parasitemia reactivation level at 5 mg/kg/day, ip administered for 5 consecutive days starting on day 7 post infection until day 12 post infection and measured on day 150 post infection. Type of data set: functional. In outline: as §3

Data set [13] has as its system Trypanosoma cruzi. Briefly: Antitrypanosomal activity against Trypanosoma cruzi IRHOD/VO/2008/SN3 isolated from mouse blood trypomastigotes incubated for 24 hrs. In kind it is functional, organism-based. The settings on record: IRHOD/VO/2008/SN3, Blood. In outline:
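Blood from BALB/c mice 7 days post-infection, drawn by cardiac puncture into 3.8% citrate (7:3). Compounds in PBS at 10, 25 and 50 μM final, mixed with infected blood (~1 × 10^6 parasites/mL). Shaken 10 min at room temperature, held 24 h at 4 °C. Parasites counted at 1:100 dilution against a PBS control.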

Data set [14] can be described thus: Selectivity index, ratio of IC50 for african green monkey Vero cells to IC50 for Trypanosoma cruzi IRHOD/VO/2008/SN3 axenic amastigotes. In kind it is toxicity, cell-based. The note with it: Vero cells versus Trypanosoma cruzi axenic amastigotes, read-out: Ratio IC50.
For data set [15], the system named is Trypanosoma cruzi. Kind of data set: Antitrypanosomal activity against Trypanosoma cruzi IRHOD/VO/2008/SN3 epimastigotes incubated for 72 hrs. The settings on record: IRHOD/VO/2008/SN3, 72 h.
A short description of data set [16]: Selectivity index, ratio of IC50 for african green monkey Vero cells to IC50 for Trypanosoma cruzi IRHOD/VO/2008/SN3 epimastigotes. Type of data set: toxicity, cell-based. The note with it: Vero cells versus Trypanosoma cruzi epimastigotes, read-out: Ratio IC50.
Data set [17] concerns Trypanosoma cruzi. Kind of data set: Antitrypanosomal activity against Trypanosoma cruzi IRHOD/VO/2008/SN3 metacyclic forms infected in BALB/c mouse model of acute Chagas disease assessed as reduction parasitemia at 5 mg/kg/day, ip administered for 5 consecutive days starting on day 7 post infection until day 12 post infection and measured on day 15 to 20 post infection. In kind it is functional. A digest of the protocol: as §2

Data set [18] relates to Trypanosoma cruzi. Briefly: Antitrypanosomal activity against Trypanosoma cruzi IRHOD/VO/2008/SN3 metacyclic forms infected in BALB/c mouse model of chronic Chagas disease subjected to 3 cycles of immunosuppression with 50 mg/kg cyclophosphamide monohydrate for 3 consecutive weeks assessed as change in IgG absorbance level at 15 mg/kg/day, ip administered for 5 consecutive days starting on day 7 post infection until day 12 post infection and measured on day 150 post infection by ELISA. In kind it is functional. In outline: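 Infected, treated mice (ip 5 or 15 mg/kg/day, days 7–12 pi) kept to day 120. Half then given three 4-day cycles of cyclophosphamide at 50 mg/kg with 3-day gaps; the rest left untreated. Serum IgG measured by ELISA on parasite-excreted Fe-SOD antigen: 1:100 serum, anti-IgG peroxidase 1:1000, OPD, A492, in triplicate. Reported as immunosuppressed minus non-immunosuppressed OD.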
Background: An ELISA detects its analyte on a solid surface through an enzyme-linked reagent.

In general, pIC50 refers to the negative decadic logarithm of the IC50, by convention in mol/L.

As for `Clc1nnc(NCCc2c[nH]cn2)c2ccccc12`, the entries for the “inhibition (INH)” value in data set [1] and in [3] were 62.9% and 85.1%, respectively. Further, the result in data set [2], in data set [7] and in [17] was Active. Further, the selectivity ratio in data set [4] worked out at 45.5; in data set [6] it was 46.5; in data set [14] it was 42.3; in data set [16], 49.1. In addition, in data set [5], the outcome was inactive. For the same molecule, the values for the Activity in [8], in data set [10] and in [12] were -21%, 4% and 9%, respectively. Besides, the pIC50 in data set [9] is 4.89; in data set [11], 5.00; in data set [13], 5.04; in data set [15] it was 5.06. Besides, in data set [18], the deltaA came out at 0.0067.
Take `Clc1nnc(NCCCn2ccnc2)c2ccccc12`: the “inhibition (INH)” value in [1] turned out to be 55.8%; in [3] it was 73.9%. The outcome in [2], in data set [7] and in [17] was Active. The selectivity ratio came to 49.1 in [4], 42.8 in data set [6], 41.2 in data set [14] and 49.6 in [16]. In addition, the result in data set [5] was inactive. Besides, the Activity in data set [8] was -54%; in [10] it was 8%; in data set [12], 21%. For the same molecule, the pIC50 in [9] was 4.84; in data set [11], 4.97; in data set [13], 4.99; in [15], 5.06. Also, the deltaA in data set [18] turned out to be 0.0096.
